Experimental findings from ChEMBL document CHEMBL1137746, “New insights into the antioxidant activity of hydroxycinnamic acids: Synthesis and physicochemical characterization of novel halogenated derivatives” (Eur J Med Chem, 2009) are described below.

The logP is a log measure of how a compound divides between an organic and an aqueous phase.

A short description of data set [1]: ABTS radical scavenging activity assessed as Trolox equivalent antioxidant capacity at 50 uM by spectrophotometric analysis. Type of data set: physicochemical. Summed up:
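ABTS•+ generated from 7 mM ABTS in water with 2.45 mM potassium persulfate, kept dark at room temperature 12–16 h. Ethanolic compound solutions added to 180 µL radical solution; absorbance followed over 20 min. Blank control set as 100% radical. Triplicate. TE = (A_control − A_test)/(A_control − A_trolox); Trolox reference.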

Data set [2] is described as follows: DPPH radical scavenging activity assessed as Trolox equivalent antioxidant capacity at 50 uM after 40 mins. Format: functional. Summed up: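 DPPH in ethanol; decrease in absorbance at 517 nm measured. Blank was ethanol; control was DPPH solution in ethanol. Triplicate. Trolox used as reference; TE = (A_control − A_test)/(A_control − A_trolox), A_control being DPPH solution without sample.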
On the technique in general: The DPPH test is a chemical assay of radical scavenging.

Data set [3] can be described thus: Octanol-water partition coefficient, log P of the compound.

As to `COc1cc(/C=C/C(=O)O)cc(OC)c1O` [SINAPINATE], the Activity in data set [1] was determined as 2.538; in data set [2], 0.862.

As for `CCOC(=O)/C=C/c1cc(Br)c(O)c(OC)c1`, in data set [3], the logP worked out at 2.85. Also, the Activity worked out at 2.558 in data set [1] and 0.558 in data set [2].

For the molecule `COc1cc(/C=C/C(=O)O)ccc1O` [FERULATE], in data set [3], the logP was 1.42. Moreover, the figures for the Activity in data set [1] and in data set [2] were 2.534 and 0.781, respectively.

`CCOC(=O)/C=C/c1cc(O)c(O)c(Br)c1` showed a logP in data set [3] of 2.58. Moreover, the Activity in data set [1] was 2.527; in data set [2], 0.938.

Turning to `CCOC(=O)/C=C/c1ccc(O)c(O)c1` [ETHYL CAFFEATE], the logP in data set [3] was 1.75. The Activity amounted to 2.558 in data set [1] and 0.877 in data set [2].

`CCOC(=O)/C=C/c1ccc(O)c(OC)c1` [ETHYL FERULATE] gave a logP in data set [3] of 2.02. Further, the Activity in data set [1] was determined as 2.538; in data set [2], 0.593.

The molecule `O=C(O)/C=C/c1cc(O)c(O)c(Br)c1` yielded a lipophilicity (logP) in data set [3] of 1.98. For the same molecule, the Activity in data set [1] was determined as 2.496; in data set [2], 1.01.

On to `COc1cc(/C=C/C(=O)O)cc(Br)c1O`, for which the logP in data set [3] came to 2.25. Besides, the Activity was 2.554 in data set [1] and 0.808 in data set [2].

Turning to `O=C(O)/C=C/c1ccc(O)c(O)c1` [CAFFEIC ACID], the Activity in data set [1] was 2.538; in data set [2], 0.978.
